Results taken from PMC7744370 (European journal of medicinal chemistry, 2020).
Values belong to the molecule of their own block, whether it stands above or below them.

Experiments:
[1] = In vivo BBB permeability, plasma and brain distribution by LC-MS/MS; set-up: species or system C57 mice
How it was run: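 Male and female C57 mice, 8 weeks old and about 20 g, received a single i.p. 10 mg/kg dose of test compound in 2.5% ethanol, 2.5% DMSO, 5% Tween 80, 25% PEG 400 and 65% PBS. Blood was drawn under anaesthesia at 0, 0.5, 1, 6, 24 and 48 h. Brains were taken after cardiac perfusion and homogenised in PBS (1:3 w/v). Samples were acetonitrile-precipitated with internal standard and quantified by positive-ESI MRM LC-MS/MS against blank-matrix calibration curves. Results are mean ± SEM of 2–4 experiments.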

[2] = system: serotonin receptors; experiment: Primary binding assay at serotonin receptors; details: 10 μM
How it was run: (§1)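 […] primary binding screen across a panel of brain-expressed CNS receptors, including GPCRs, with test compound at 10 μM. The read-out is % inhibition of binding at each receptor, reported as mean ± SEM of four independent experiments. Receptors are grouped by >50% and >90% inhibition.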

[3] = system: dopamine receptors (subtypes D1-D5); experiment: Primary binding assay at dopamine receptors; details: 10 μM
How it was run: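 Primary binding screen across a CNS GPCR panel, run through the NIMH screening programme at UNC Chapel Hill. Test compound at 10 μM; read-out is % inhibition as mean ± SEM of four independent experiments. Ki was not evaluated for receptors with under 50% activity.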

[4] = target: dopamine transporter (Homo sapiens, UniProt Q01959); experiment: NIMH PDSP binding assay at dopamine transporter
dopamine transporter, sequence (Q01959 whole entry): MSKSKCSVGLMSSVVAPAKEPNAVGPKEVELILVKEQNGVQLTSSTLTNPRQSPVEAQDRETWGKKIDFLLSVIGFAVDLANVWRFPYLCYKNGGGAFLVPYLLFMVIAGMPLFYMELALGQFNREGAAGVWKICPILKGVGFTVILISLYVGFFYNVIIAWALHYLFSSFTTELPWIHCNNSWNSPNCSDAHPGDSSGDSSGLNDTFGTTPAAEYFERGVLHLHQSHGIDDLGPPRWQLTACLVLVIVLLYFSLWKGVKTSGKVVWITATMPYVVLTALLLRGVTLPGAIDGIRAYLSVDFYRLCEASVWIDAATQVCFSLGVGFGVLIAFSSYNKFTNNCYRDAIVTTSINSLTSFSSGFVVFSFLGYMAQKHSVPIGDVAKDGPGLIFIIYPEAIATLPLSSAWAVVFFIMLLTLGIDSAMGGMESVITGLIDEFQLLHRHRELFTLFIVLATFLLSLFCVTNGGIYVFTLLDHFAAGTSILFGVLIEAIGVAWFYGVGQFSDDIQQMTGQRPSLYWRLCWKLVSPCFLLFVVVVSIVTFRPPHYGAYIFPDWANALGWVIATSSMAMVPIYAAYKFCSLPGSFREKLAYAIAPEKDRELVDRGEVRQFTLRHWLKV

[5] = Liver microsomal stability; format: in vitro ADME; details: rat liver microsomes, up to 60 minutes, compared with PFL
How it was run: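 Pooled male Sprague-Dawley rat liver microsomes were diluted to a 6.2% mixture in warm potassium-phosphate buffer. Test compound, diluted to 5 μM from a DMSO stock, was mixed with NADPH regenerating solution and prewarmed to 37 °C. Microsomes were then added and incubated 1 h at 37 °C with shaking. Aliquots at 0, 5, 15, 30 and 60 min were quenched in ice-cold acetonitrile, centrifuged at 4 °C and analysed by LC-MS/MS. Percent remaining was calculated from peak-area ratios versus T=0. Results are mean ± SEM, three experiments in triplicate.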

[6] = system: MDA-MB-231 triple-negative breast cancer cells; experiment: MTT cytotoxicity assay on MDA-MB-231 cells; format: cell-based, human
How it was run: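 MDA-MB-231 cells were kept in DMEM with 10% heat-inactivated FBS and antibiotic-antimycotic at 37 °C, 5% CO2, and tested for mycoplasma. Cells were seeded at 8000/well, grown 24 h, then screened at 20 μM. Dose series of 0–25 μM were given in 2% FBS DMEM with 0.1% final DMSO for 48 h. MTT (0.5 mg/mL) was added for 2 h at 37 °C, formazan dissolved in DMSO and read at 570 nm. IC50 was fitted from three independent experiments.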

[7] = system: GPCRs expressed in the brain; experiment: Primary binding assay at selected CNS receptors; details: 10 μM
How it was run: as §1

[8] = system: MDA-MB-231 cells; experiment: Induction of apoptosis in MDA-MB-231 cells; format: cell-based, human; details: 1 μM, 48 hours
[9] = system: MDA-MB-231 cells; experiment: Cell cycle analysis in MDA-MB-231 cells; format: cell-based, human
[10] = system: FGFR1; experiment: pFGFR1 immunoblot in MDA-MB-231 cells with and without bFGF; format: cell-based, human; details: 3 μM and 6 μM, in the presence of bFGF, 48 hours
How it was run: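 Phospho-FGFR1 (1:1000) western blot used MDA-MB-231 lysates after 48 h exposure to test compound, with or without the natural ligand bFGF. Lysis was on ice in RIPA buffer with protease/phosphatase inhibitors, followed by SDS-PAGE of equal protein and transfer to PVDF. β-tubulin (1:2000) served as loading control. Detection used HRP anti-rabbit secondary and chemiluminescence, then band densitometry; n = 3.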

[11] = system: caspase-3; experiment: Caspase-3 cleavage; format: cell-based, human; details: MDA-MB-231
How it was run: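 MDA-MB-231 cells, grown in DMEM with 10% heat-inactivated FBS at 37 °C and 5% CO2, were exposed to test compound for 48 h and lysed on ice in RIPA buffer with protease/phosphatase inhibitors. Equal protein was run on SDS-PAGE and blotted to PVDF. Blots were probed for cleaved caspase-3 and total caspase-3 (1:1000), with β-tubulin (1:2000) as loading control. Detection used goat anti-rabbit HRP secondary and chemiluminescence; bands were quantified by densitometry.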

- Tmax ([1]; both, C57, mouse, in vivo, ip, 10 mg/kg): 1 h
- ability to cross the BBB in vivo ([1]; mice, 10 mg/kg i.p.): retained activity to cross the BBB
- peak concentration ([1]; mice, 10 mg/kg single i.p., plasma and brain (Fig. 3)): approximately 1000 nM
- interaction with dopamine receptors (subtypes D1-D5) [3]: no significant interaction
Compound: O=C(NCCCCC(c1ccc(F)cc1)c1ccc(F)cc1)Nc1ccc(Cl)cc1 [4a, 1-(5,5-bis(4-fluorophenyl)pentyl)-3-(4-chlorophenyl)urea]
- activity at serotonin receptors [2]: no activity at serotonin receptors, except for 5HT-2C

- DAT inhibitory activity (in words) [4]: inactive as a DAT inhibitor
Compound: CN(CCCCC(c1ccc(F)cc1)c1ccc(F)cc1)C(=O)N(C)c1ccc(Cl)c(C(F)(F)F)c1 [compound 15, 1-(5,5-bis(4-fluorophenyl)pentyl)-3-(4-chloro-3-(trifluoromethyl)phenyl)-1,3-dimethylurea]

- metabolic stability in liver microsomes [5]: preferred metabolic stability over PFL
Compound: O=C(NCCCCC(c1ccc(F)cc1)c1ccc(F)cc1)Nc1ccc(Cl)c(C(F)(F)F)c1 [4l, 1-(5,5-bis(4-fluorophenyl)pentyl)-3-(4-chloro-3-(trifluoromethyl)phenyl)urea]

- DAT inhibitory activity (in words) [4]: abolished DAT activity
Compound: O=C(Nc1ccc(Cl)c(C(F)(F)F)c1)N1CCC(CC(c2ccc(F)cc2)c2ccc(F)cc2)CC1 [19b, 4-(2,2-bis(4-fluorophenyl)ethyl)-N-(4-chloro-3-(trifluoromethyl)phenyl) piperidine-1 carboxamide]

- decrease in affinity to DAT compared to 4l [4]: 100 fold
Compound: CC(=O)Nc1cc(NC(=O)NCCCCC(c2ccc(F)cc2)c2ccc(F)cc2)ccc1Cl [4o, N-(5-(3-(5,5-bis(4-fluorophenyl)pentyl)ureido)-2-chlorophenyl)acetamide]

Compound: O=C(NCCCCC(c1ccc([N+](=O)[O-])cc1)c1ccc([N+](=O)[O-])cc1)Nc1ccc(Cl)c(C(F)(F)F)c1 [8g, 1-(5,5-bis(4-nitrophenyl)pentyl)-3-(4-chloro-3-(trifluoromethyl)phenyl)urea]
- optimization of cytotoxicity relative to hit molecule 4a [6]: 6 fold

- number of receptors (GPCRs) inhibited at the level above 50% [7]: 28
Compound: OC1(c2ccc(Cl)c(C(F)(F)F)c2)CCN(CCCC(c2ccc(F)cc2)c2ccc(F)cc2)CC1 [PFL, penfluridol]

Compound: O=C(NCCCCC(c1ccc(F)cc1)c1ccc(F)cc1)Nc1ccc([N+](=O)[O-])c(C(F)(F)F)c1 [4q, 1-(5,5-bis(4-fluorophenyl)pentyl)-3-(4-nitro-3-(trifluoromethyl)phenyl)urea]
- induction of apoptosis [8]: significant induction of apoptosis
- effect on cell cycle [9]: did not affect the cell cycle
- metabolic stability in liver microsomes [5]: preferred metabolic stability over PFL
- phosphorylation of FGFR1 [10]: completely abrogated phosphorylation of FGFR1
- caspase-3 cleavage and activation [11]: capable of caspase-3 cleavage and activation
